Assay [1] deals with U-937. Briefly: Effect on alpha tubulin acetylation in U937 cells at 5 uM after 24 hrs by Western blot analysis. It is filed as functional, cell-based. The following applies: Homo sapiens. For orientation: A western blot detects proteins with antibodies after separation by electrophoresis.
Assay [2] has as its system U-937. Briefly: Effect on alpha tubulin acetylation in U937 cells at 1 uM after 24 hrs by Western blot analysis. The following applies: Homo sapiens. It is filed as functional, cell-based.
Assay [3] has as its system U-937. Briefly: Increase in histone H3 acetylation in U937 cells at 5 uM after 24 hrs by Western blot analysis. It is filed as cell-based. The settings on record: Homo sapiens.
Assay [4] deals with U-937. Briefly: Induction of apoptosis in U937 cells after 30 hrs by FACS analysis. It is filed as functional, cell-based. The settings on record: Homo sapiens. The method in brief:
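U937 cells in supplemented RPMI were exposed 30 h to compounds dissolved in DMSO (1 or 5 µM). Apoptosis was scored by flow cytometry as the percentage of active caspase 3-positive cells, as the mean of independent duplicates.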
(In general: A flow cytometer gives signals particle by particle.)

In assay [5] the test system is U-937. Briefly: Effect on cell cycle analysis in U937 cells assessed as accumulation at G1 phase after 30 hrs. It is filed as functional, cell-based. The following applies: Homo sapiens. In outline:
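U937 cells grown in RPMI with 10% FCS, antibiotics, 10 mM HEPES and 2 mM glutamine at 200 000 cells/mL, then treated 30 h with compounds in DMSO (1 or 5 µM). 2.5 × 10⁵ cells in hypotonic buffer (0.1% Triton X-100, 0.1% sodium citrate, 50 µg/mL propidium iodide, RNAse A), 30 min in the dark. DNA content by flow cytometry; run at least twice.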

For assay [6], the system named is U-937. Briefly: Effect on granulocyte differentiation in U937 cells assessed as CD11c expression after 30 hrs. It is filed as functional, Homo sapiens. The method in brief:
(§1)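 U937 cells were stained with phycoerythrine-conjugated anti-CD11c for 30 min at 4 °C in the dark, with PE-mouse IgG1 as the staining control. Cells were washed in PBS, taken up in PBS with 0.25 µg/mL propidium iodide and analysed by FACS. PI-positive cells were excluded.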

The target of a further assay is Histone deacetylase 4 (Homo sapiens, UniProt P56524). Briefly: Inhibition of HDAC4. The method in brief: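 HDAC4 catalytic fragment (aa 627-1085, C-terminal GST tag, baculovirus-expressed) was used at 2 µg per assay with 1-2 h enzymatic incubation in the fluorimetric deacetylase assay. Four scalar concentrations were tested in quadruplicate, and the IC50 was calculated from fluorescence.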
Sequence of Histone deacetylase 4 (P56524 whole entry, the tested form may be a part): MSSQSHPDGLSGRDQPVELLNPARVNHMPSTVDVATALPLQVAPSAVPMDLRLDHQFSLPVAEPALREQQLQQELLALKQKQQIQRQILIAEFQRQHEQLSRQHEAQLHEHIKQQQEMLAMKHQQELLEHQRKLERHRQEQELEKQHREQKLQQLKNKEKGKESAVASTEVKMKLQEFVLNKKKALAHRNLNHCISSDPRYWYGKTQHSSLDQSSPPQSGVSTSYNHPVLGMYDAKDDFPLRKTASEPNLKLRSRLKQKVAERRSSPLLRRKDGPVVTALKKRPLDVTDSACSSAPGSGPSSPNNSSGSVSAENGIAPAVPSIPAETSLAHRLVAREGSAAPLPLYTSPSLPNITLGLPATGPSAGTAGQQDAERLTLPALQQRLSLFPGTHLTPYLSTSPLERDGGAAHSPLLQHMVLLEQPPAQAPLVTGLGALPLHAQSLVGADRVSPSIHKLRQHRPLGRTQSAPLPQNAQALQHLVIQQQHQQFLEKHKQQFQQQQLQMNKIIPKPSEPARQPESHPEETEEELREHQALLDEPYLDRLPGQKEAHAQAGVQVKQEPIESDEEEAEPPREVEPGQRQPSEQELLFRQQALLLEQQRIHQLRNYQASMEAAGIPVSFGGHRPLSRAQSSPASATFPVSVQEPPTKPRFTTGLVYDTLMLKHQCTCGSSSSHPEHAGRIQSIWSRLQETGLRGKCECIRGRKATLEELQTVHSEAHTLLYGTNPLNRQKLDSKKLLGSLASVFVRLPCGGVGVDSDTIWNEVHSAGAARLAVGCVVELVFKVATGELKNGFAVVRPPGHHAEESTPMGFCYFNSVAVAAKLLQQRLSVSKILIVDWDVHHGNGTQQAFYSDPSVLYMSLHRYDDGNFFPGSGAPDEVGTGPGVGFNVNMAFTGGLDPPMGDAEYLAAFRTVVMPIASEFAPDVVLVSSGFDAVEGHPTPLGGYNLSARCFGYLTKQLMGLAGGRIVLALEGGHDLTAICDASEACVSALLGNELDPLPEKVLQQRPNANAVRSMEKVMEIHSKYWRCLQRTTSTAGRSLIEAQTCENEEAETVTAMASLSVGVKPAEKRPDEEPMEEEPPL

The target of assay [7] is T1, Histone deacetylase 1 (Homo sapiens, UniProt Q13547). Briefly: Inhibition of HDAC1. In outline:
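Purified recombinant HDAC1 was incubated with the acetyl-lysine Fluor de Lys substrate, with or without inhibitor. Developer then released a fluorophore, read by fluorimetry. Four scalar concentrations were tested in quadruplicate to derive the IC50.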

Assay [8] addresses T1, Histone deacetylase 1. Briefly: Inhibition of HDAC1 at 5 uM.
Assay [9] concerns U-937. Briefly: Effect on granulocyte differentiation in U937 cells assessed as CD11c expression at 5 uM after 30 hrs. The following applies: Homo sapiens. It is filed as functional, cell-based. In outline:
as §1

pIC50: −log10 of the molar value. Activity calls are given as the source filed them. The rule behind the calls is not given here.

By pIC50 is commonly meant −log10 of the IC50, conventionally taken in molar units.

T1 sequence (Q13547 whole entry): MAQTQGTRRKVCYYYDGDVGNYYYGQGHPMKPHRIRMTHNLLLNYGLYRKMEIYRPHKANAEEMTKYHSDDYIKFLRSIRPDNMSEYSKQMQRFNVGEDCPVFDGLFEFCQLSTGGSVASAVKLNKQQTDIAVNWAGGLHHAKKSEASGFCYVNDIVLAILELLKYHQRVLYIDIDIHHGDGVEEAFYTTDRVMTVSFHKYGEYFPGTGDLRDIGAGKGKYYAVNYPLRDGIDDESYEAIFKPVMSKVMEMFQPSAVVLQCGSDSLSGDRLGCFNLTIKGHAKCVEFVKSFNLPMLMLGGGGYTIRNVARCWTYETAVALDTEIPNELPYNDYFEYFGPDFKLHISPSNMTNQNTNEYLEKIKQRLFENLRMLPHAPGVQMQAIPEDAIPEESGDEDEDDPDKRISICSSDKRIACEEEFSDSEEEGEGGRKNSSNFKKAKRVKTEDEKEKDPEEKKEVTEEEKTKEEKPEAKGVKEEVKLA

For `Nc1ccccc1NC(=O)c1ccc(CNC(=O)OCc2cccnc2)cc1`, the outcome with U-937 [1] and in the assay on U-937 [2] was inactive. The outcome in the assay with U-937 [3] was Active.
`O=C(CCCCCCC(=O)Nc1ccccc1)NO`: the result in the assay on U-937 [1] and with U-937 [2] was inactive. Further, the outcome in the assay with U-937 [3] was Active.
Turning to `C=CCCCCCCc1ccc[n+](CCCCCCCCCCCCCc2ccc[n+](CCCCCCC=C)c2)c1`, the result in the assay on U-937 [4] and with U-937 [3] was Active. Also, the result in the assay on U-937 [1] and in the assay with U-937 [2] was inactive.
In the case of `c1cc2c[n+](c1)CCCCCCCCCCCCc1ccc[n+](c1)CCCCCCCCCCC2`, the outcome with U-937 [1] and with U-937 [2] was inactive.
Consider `c1cc2c[n+](c1)CCCCCCCCCCCCc1ccc[n+](c1)CCCCCCCCCCCC2`, for which the result in the assay with U-937 [1] and in the assay with U-937 [2] was inactive.
`c1cc2c[n+](c1)CCCCCCCCCCCCCc1ccc[n+](c1)CCCCCCCCCCCC2`: the outcome with U-937 [1] and in the assay with U-937 [2] was inactive. In the assay with U-937 [3], the outcome was Active.
With `C=CCCCCCC[n+]1cccc(CCCCCCCCCCCC[n+]2cccc(CCCC=C)c2)c1.[Cl-].[I-]`, the result with U-937 [4], with U-937 [5] and with U-937 [3] was Active. The outcome with U-937 [1] and in the assay with U-937 [2] was inactive. In the assay on U-937 [6], the Activity was 30%. Besides, the pIC50 against Histone deacetylase 4 was 6.27; at Histone deacetylase 1 [7], 5.73.
Consider `C=CCCCCCC[n+]1cccc(CCCCCCCCCCCCC[n+]2cccc(CCCC=C)c2)c1.[Cl-].[I-]`, for which the result with U-937 [4] and with U-937 [3] was Active. The outcome in the assay on U-937 [1] and with U-937 [2] was inactive. In the assay with U-937 [6], the Activity worked out at 30%.
Take `C=CCCCCCC[n+]1cccc(CCCCCCCCCCCCC[n+]2cccc(CCCCC=C)c2)c1`: the outcome in the assay with U-937 [4] and in the assay with U-937 [3] was Active. Further, the result in the assay with U-937 [1] and in the assay with U-937 [2] was inactive.
With `c1cc2c[n+](c1)CCCCCCCCCCCCCCc1ccc[n+](c1)CCCCCCCCCCCC2`, the result with U-937 [1] and in the assay with U-937 [2] was inactive.
On to `C=CCCCCCCc1ccc[n+](CCCCCCCCCCCCc2ccc[n+](CCCCCCC=C)c2)c1.[Cl-].[I-]`, for which the result in the assay on U-937 [4] and with U-937 [3] was Active. The outcome with U-937 [1] and in the assay with U-937 [2] was inactive. The Activity with U-937 [6] amounted to 30%.
Turning to `c1cc2c[n+](c1)CCCCCCCCCCCCCc1ccc[n+](c1)CCCCCCCCCCC2`, the result in the assay with U-937 [1] and with U-937 [2] was inactive. In addition, the result in the assay on U-937 [3] was Active.
In the case of `c1cc2c[n+](c1)CCCCCCCCCCCCCCc1ccc[n+](c1)CCCCCCCCCCCCC2`, the outcome in the assay with U-937 [1] and in the assay with U-937 [2] was inactive.
`C=CCCCCCC[n+]1cccc(CCCCCCCCCCCC[n+]2cccc(CCCCC=C)c2)c1.[Cl-].[I-]`: the outcome in the assay on U-937 [4], at Histone deacetylase 1 [8], in the assay on U-937 [9] and with U-937 [3] was Active. The result in the assay on U-937 [1] and in the assay with U-937 [2] was inactive. Further, the Activity with U-937 [6] was determined as 30%. Moreover, the pIC50 against Histone deacetylase 4 was less than 3.70; against Histone deacetylase 1 [7], 6.28.

(Values after ChEMBL document CHEMBL1139873, “Bispyridinium dienes: histone deacetylase inhibitors with selective activities” (J Med Chem, 2007).)
